The record followed here is ChEMBL document CHEMBL1140766, “SAR of a series of anti-HSV-1 acridone derivatives, and a rational acridone-based design of a new anti-HSV-1 3H-benzo[b]pyrazolo[3,4-h]-1,6-naphthyridine series” (Bioorg Med Chem, 2008).

pEC50: −log10 of the molar value. Calls of active or inactive are those of the source. No cut-off for these calls is given here.

The test system of series [1] is Human alphaherpesvirus 1. Description: Antiviral activity against acyclovir-resistant HSV1 AR29 replication in Vero cells after 72 hrs. It is filed as functional. The conditions noted are these: for pEC50: Human alphaherpesvirus 1, AR29, Vero, read-out: ED50 (the source's name).
Series [2] relates to Human alphaherpesvirus 1. Description: Antiviral activity against acyclovir-resistant HSV1 AR29 replication in Vero cells at 50 uM after 72 hrs. The conditions noted are these: for inhibition at 50 µM: Human alphaherpesvirus 1, AR29, Vero. It is filed as functional. The method, boiled down: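 Confluent Vero monolayers (DMEM, 5% FCS, 37 C, 5% CO2) infected with HSV-1 AR-29 at m.o.i. 1, 0.1, 0.01 or 0.001 for 1 h at 37 C. Cells were PBS-washed, then given medium with or without compound at 50 µM. At 72 h, titer was read as TCID50/mL by end-point dilution (Reed–Muench). % inhibition came from treated versus mock-treated infected titers. Acyclovir 50 µM served as control. Duplicates, ≥3 experiments.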

The nature of series [3]: Cytotoxicity against african green monkey Vero cells assessed as cell viability after 72 hrs by MTT assay. It is filed as cell-based. The conditions noted are these: chlorocebus sabaeus. (Formazan colour is commonly taken as a measure of viable cells.)
In series [4] the test system is Human alphaherpesvirus 1. Description: Antiviral activity against acyclovir-resistant HSV1 AR29 replication in Vero cells at >50 uM after 72 hrs. It is filed as functional.

Turning to `O=c1c2cccc(Cl)c2[nH]c2cc3ccccc3c(O)c12`, in series [1], the outcome was inactive.

A word on the inhibition: it is the percentage by which the read-out fell short of the control. The compound `Cc1nn(-c2ccccc2)c2ncc3c(Cl)c4ccccc4nc3c12` showed an inhibition at 50 µM in series [2] of 70%.

By CC50 is commonly meant the concentration giving 50% cytotoxicity. In the case of `Cc1cccc2c(Cl)c3cnc4c(c(C)nn4-c4ccccc4)c3nc12`, testing at 50 µM in series [2] gave an inhibition of 66%. Also, the CC50 at 72 h in series [3] amounted to 640 µM.

On to `Cc1cccc2c(O)c3c(O)cc(O)cc3nc12`, for which the pEC50 in series [1] is 5.10.

A word on the Inhibition: it is the percentage by which the read-out fell short of the control. As for `COc1cc(O)c2c(=O)c3cccc(Cl)c3[nH]c2c1`, the pEC50 in series [1] is less than 4.30. This compound had an Inhibition in series [4] of 6%.

As to `O=c1c2c(O)cc(O)cc2[nH]c2cccc(Cl)c12`, in series [1], the pEC50 is 5.00.

Regarding `O=c1c2ccc(Cl)cc2[nH]c2cc(O)cc(O)c12`, the pEC50 in series [1] is 5.00.

Compound `Cc1ccc2nc3c(cnc4c3cnn4-c3ccccc3)c(Cl)c2c1` showed an inhibition at 50 µM in series [2] of 82%. Also, the 50% cytotoxic concentration (CC50) at 72 h in series [3] stood at 640 µM.

On to `COc1ccc2nc3c(cnc4c3cnn4-c3ccccc3)c(Cl)c2c1`, for which the inhibition at 50 µM in series [2] was 68%. Moreover, the CC50 at 72 h in series [3] was found to be 640 µM.

For the compound `Cc1ccc2nc3c(cnc4c3c(C)nn4-c3ccccc3)c(Cl)c2c1`, the result in series [2] was inactive.

In turn, `O=c1c2ccccc2[nH]c2c1cnc1c2cnn1-c1ccccc1` registered an inhibition at 50 µM in series [2] of 74%. Besides, the CC50 at 72 h in series [3] amounted to 640 µM.

In series [2], `Cc1nn(-c2ccccc2)c2ncc3c(Cl)c4cc(Cl)ccc4nc3c12` registered an inhibition at 50 µM of 39%. The half-maximal cytotoxic concentration (CC50) at 72 h in series [3] is 640 µM.

Consider `O=c1c2cc(Cl)ccc2[nH]c2cc(O)cc(O)c12`, for which the pEC50 in series [1] is 4.80.

As to `Nc1nc2c(ncn2COCCO)c(=O)[nH]1` [ACYCLOVIR], the CC50 at 72 h in series [3] worked out at 126 µM.

Regarding `O=c1c2ccccc2[nH]c2cc(O)cc(O)c12`, the pEC50 in series [1] was 4.35.

`Cc1nn(-c2ccccc2)c2ncc3c(Cl)c4cccc(Cl)c4nc3c12` returned an inhibition at 50 µM in series [2] of 100%.

`Cc1cc(O)c2c(=O)c3cccc(Cl)c3[nH]c2c1`: in series [1], the outcome was inactive.

In series [2], `Cc1ccc2[nH]c3c(cnc4c3cnn4-c3ccccc3)c(=O)c2c1` displayed an inhibition at 50 µM of 92%. In addition, in series [3], the CC50 at 72 h is 640 µM.

For the compound `O=c1c2cccc(Cl)c2[nH]c2cc(O)cc(O)c12`, the pEC50 in series [1] was 5.40.

Turning to `COc1cccc2c(O)c3c(O)cc(O)cc3nc12`, the pEC50 in series [1] was 5.66.
